# Reference: article PMC3933949 (Bioorganic & medicinal chemistry, 2012)
# Several values for one entry are separate records, joined by “and”; a condition that tells them apart may be missing. Equal values may be shown once.
# Tests used:
# aromatase = conditions: cited from earlier work; for aromatase inhibition of naturally occurring isoflavones (in words): literature background
# [1] = target: T1, recombinant human aromatase (CYP19) (Homo sapiens, UniProt P11511); experiment: Fluorescence-based aromatase activity assay; type: biochemical; conditions: for increase in inhibition potency compared to model compound 1a: ratio of aromatase IC50 values versus 1a; for aromatase inhibition (in words): recombinant human aromatase, fluorescence assay
# T1 sequence (P11511 1-503): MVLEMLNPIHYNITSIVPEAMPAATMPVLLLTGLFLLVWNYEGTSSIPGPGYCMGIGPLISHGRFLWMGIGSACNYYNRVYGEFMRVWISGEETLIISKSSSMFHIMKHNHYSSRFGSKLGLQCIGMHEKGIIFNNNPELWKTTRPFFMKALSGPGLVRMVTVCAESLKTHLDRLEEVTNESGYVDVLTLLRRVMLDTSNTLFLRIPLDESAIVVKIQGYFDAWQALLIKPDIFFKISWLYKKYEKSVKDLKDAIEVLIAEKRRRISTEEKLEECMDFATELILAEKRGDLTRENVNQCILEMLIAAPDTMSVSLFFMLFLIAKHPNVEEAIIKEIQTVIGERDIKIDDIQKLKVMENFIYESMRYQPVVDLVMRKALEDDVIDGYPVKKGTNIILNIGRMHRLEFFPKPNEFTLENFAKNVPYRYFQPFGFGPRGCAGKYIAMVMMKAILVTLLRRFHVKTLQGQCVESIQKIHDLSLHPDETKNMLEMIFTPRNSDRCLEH
# How it was run: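 Baculovirus/insect-cell-expressed human aromatase with P450 reductase; 3-fold serial dilutions from acetonitrile stocks, preincubated 10 min at 37 °C with NADPH-regenerating cofactor mix (pH 7.5). Enzyme/MFC solution (pH 7.4) was added, then 30 min at 37 °C, Tris stop, fluorescence ex 409/em 530 nm. Interfering compounds: DBF substrate, 2 h, NaOH stop.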
smiles,measurement,setting,value
"O=C1c2ccccc2OCC1c1ccc(O)c(O)c1 (stereo not shown) [3′,4′-dihydroxyisoflavanone]",IC50,"aromatase; aromatase, isoflavanone compounds, ref 20b",200 µM and ≥ 200 µM
"O=C1c2ccccc2OCC1c1ccc(Oc2ccccc2)cc1 (stereo not shown) [Compound 1h, 3-(4-Phenoxyphenyl)chroman-4-one]",increase in inhibition potency compared to model compound 1a,[1],12 fold
"O=C1c2ccccc2OCC1c1ccc(-c2ccccc2)cc1 (stereo not shown) [Compound 1i, 3-(Biphenyl-4-yl)chroman-4-one]",aromatase inhibition (in words),[1],no significant inhibition
"O=C1c2ccccc2OCC1c1cc2ccccc2c2ccccc12 (stereo not shown) [Compound 1j, 3-(Phenanthren-9-yl)chroman-4-one]",aromatase inhibition (in words),[1],no significant inhibition
"COc1cc(OC)cc(C2COc3ccccc3C2=O)c1 (stereo not shown) [Compound 2g, 3-(3,5-Dimethoxyphenyl)chroman-4-one]",increase in inhibition potency compared to model compound 1a,[1],threefold
"O=C1c2ccccc2OCC1c1ccsc1 (stereo not shown) [Compound 3a, 3-(Thiophen-3-yl)chroman-4-one]",aromatase inhibition (in words),[1],did not exhibit a significant increase in potency
"O=C1c2ccccc2OCC1c1cccnc1 (stereo not shown) [Compound 3b, 3-(Pyridin-3-yl)chroman-4-one]",increase in inhibition potency compared to model compound 1a,[1],fivefold
"O=C1c2cc(Cl)ccc2OCC1c1ccccc1 (stereo not shown) [Compound 4b, 6-Chloro-3-phenylchroman-4-one]",aromatase inhibition (in words),[1],Enhanced inhibitory effects
"CC(C)(C)c1ccc2c(c1)C(=O)C(c1ccccc1)CO2 (stereo not shown) [Compound 4d, 6-tert-Butyl-3-phenylchroman-4-one]",aromatase inhibition (in words),[1],reduced the binding affinity
O=c1c(-c2ccc(O)cc2)coc2cc(O)ccc12 [daidzein],aromatase inhibition of naturally occurring isoflavones (in words),aromatase,either inactive or weak inhibitors
O=c1c(-c2ccc(O)cc2)coc2cc(O)cc(O)c12 [genistein],aromatase inhibition of naturally occurring isoflavones (in words),aromatase,either inactive or weak inhibitors
COc1cc2c(=O)c(-c3ccc(O)cc3)coc2cc1O [glycitein],aromatase inhibition of naturally occurring isoflavones (in words),aromatase,either inactive or weak inhibitors
"O=c1c(-c2ccccc2)coc2ccccc12 [isoflavone, 3-phenylbenzopyrone]",aromatase inhibition of scaffold (in words),aromatase; ref 20b,inactive
